# Data as given in ChEMBL document CHEMBL3407339, “A novel series of thiazolyl-pyrazoline derivatives: synthesis and evaluation of antifungal activity, cytotoxicity and genotoxicity” (Eur J Med Chem, 2015).
# Columns and labels:
# [1] = system: Nakaseomyces glabratus; assay: Antifungal activity against Candida glabrata clinical isolate after 48 hrs by broth microdilution assay; type: functional
# How it was run: (§1)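 Broth microdilution of DMSO stocks serially diluted in sterile water (4 to 0.0039 mg/mL). Yeasts grown on SDA at 37 °C for 24 h, suspended in double-strength PDB at 10⁵ spores/mL. Incubated at 37 °C for 48 h, then sprayed with 0.5% aqueous TTC. MIC = lowest concentration inhibiting visible growth. Ketoconazole reference.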
# [2] = system: Candida albicans; assay: Antifungal activity against Candida albicans ATCC 90028 after 48 hrs by broth microdilution assay; type: functional; conditions: ATCC 90028, 48 h; how it was run: as §1
# [3] = system: Candida tropicalis; assay: Antifungal activity against Candida tropicalis NRLL Y 12968 after 48 hrs by broth microdilution assay; type: functional; conditions: NRLL Y 12968, 48 h; how it was run: as §1
# [4] = system: Pichia kudriavzevii; assay: Antifungal activity against Candida krusei NRLL Y 7179 after 48 hrs by broth microdilution assay; type: functional; conditions: NRLL Y 7179, 48 h; how it was run: as §1
# [5] = system: [Candida] zeylanoides; assay: Antifungal activity against Candida zeylanoides NRLL Y 1774 after 48 hrs by broth microdilution assay; type: functional; conditions: Dujonia zeylanoides, NRLL Y 1774, 48 h; how it was run: as §1
# [6] = system: Candida parapsilosis; assay: Antifungal activity against Candida parapsilosis NRLL Y 12696 after 48 hrs by broth microdilution assay; type: functional; conditions: Lodderomyces parapsilosis, NRLL Y 12696, 48 h; how it was run: as §1
# [7] = system: Aspergillus flavus; assay: Antifungal activity against Aspergillus flavus NRRL 980 after 72 hrs by broth microdilution assay; type: functional; conditions: NRRL 980, 72 h
# How it was run: (§2)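 Compounds dissolved in DMSO, diluted in sterile distilled water from 4 to 0.0039 mg/mL. Molds grown on PDA at 25 °C for 5 days, suspended in double-strength PDB at 10⁵ spores/mL. Incubated at 25 °C for 72 h; mycelial growth read under stereo microscope. MIC = lowest concentration inhibiting visible growth. Ketoconazole reference.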
# [8] = system: Aspergillus niger; assay: Antifungal activity against Aspergillus niger ATCC 1094 after 72 hrs by broth microdilution assay; type: functional; conditions: ATCC 1094, 72 h; how it was run: as §2
# [9] = system: Aspergillus parasiticus; assay: Antifungal activity against Aspergillus parasiticus NRRL 465 after 72 hrs by broth microdilution assay; type: functional; conditions: NRRL 465, 72 h; how it was run: as §2
# [10] = system: Fusarium solani; assay: Antifungal activity against Fusarium solani NRRL 13414 after 72 hrs by broth microdilution assay; type: functional; conditions: NRRL 13414, 72 h; how it was run: as §2
# [11] = system: Salmonella typhimurium; assay: Mutagenicity in Salmonella typhimurium TA98 at 0.156 mg/ml after 48 hrs by AMES MPF assay in presence of Sprague-Dawley rat liver microsomal S9 fraction relative to baseline; type: toxicity, organism-based; conditions: salmonella enterica subsp. enterica serovar typhimurium
# How it was run: (§3)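 Ames MPF fluctuation test with TA98/TA100. Overnight cultures (37 °C, 14–16 h) mixed with exposure medium; ±Aroclor-1254-induced rat liver S9 (final 4.5% v/v). Compounds in DMSO, 0.156–5 mg/mL. 90 min exposure at 37 °C, then indicator medium; 48 wells per concentration, 48 h at 37 °C, in triplicate. Yellow wells counted; fold induction over baseline (mean + 1 SD of zero-dose control).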
# [12] = system: Salmonella typhimurium; assay: Mutagenicity in Salmonella typhimurium TA98 at 0.3125 mg/ml after 48 hrs by AMES MPF assay in presence of Sprague-Dawley rat liver microsomal S9 fraction relative to baseline; type: toxicity, organism-based; conditions: salmonella enterica subsp. enterica serovar typhimurium; how it was run: as §3
# [13] = system: Salmonella typhimurium; assay: Mutagenicity in Salmonella typhimurium TA98 at 0.625 mg/ml after 48 hrs by AMES MPF assay in presence of Sprague-Dawley rat liver microsomal S9 fraction relative to baseline; type: toxicity, organism-based; conditions: salmonella enterica subsp. enterica serovar typhimurium; how it was run: as §3
# [14] = system: Salmonella typhimurium; assay: Mutagenicity in Salmonella typhimurium TA98 at 1.25 mg/ml after 48 hrs by AMES MPF assay in presence of Sprague-Dawley rat liver microsomal S9 fraction relative to baseline; type: toxicity, organism-based; conditions: salmonella enterica subsp. enterica serovar typhimurium; how it was run: as §3
# [15] = system: Salmonella typhimurium; assay: Mutagenicity in Salmonella typhimurium TA98 at 2.5 mg/ml after 48 hrs by AMES MPF assay in presence of Sprague-Dawley rat liver microsomal S9 fraction relative to baseline; type: toxicity, organism-based; conditions: salmonella enterica subsp. enterica serovar typhimurium; how it was run: as §3
# [16] = system: Salmonella typhimurium; assay: Mutagenicity in Salmonella typhimurium TA98 at 5 mg/ml after 48 hrs by AMES MPF assay in presence of Sprague-Dawley rat liver microsomal S9 fraction relative to baseline; type: toxicity, organism-based; conditions: salmonella enterica subsp. enterica serovar typhimurium; how it was run: as §3
# [17] = system: Salmonella typhimurium; assay: Mutagenicity in Salmonella typhimurium TA98 at 0.156 mg/ml after 48 hrs by AMES MPF assay in absence of Sprague-Dawley rat liver microsomal S9 fraction relative to baseline; type: toxicity, organism-based; conditions: salmonella enterica subsp. enterica serovar typhimurium; how it was run: as §3
# [18] = system: Salmonella typhimurium; assay: Mutagenicity in Salmonella typhimurium TA98 at 0.3125 mg/ml after 48 hrs by AMES MPF assay in absence of Sprague-Dawley rat liver microsomal S9 fraction relative to baseline; type: toxicity, organism-based; conditions: salmonella enterica subsp. enterica serovar typhimurium; how it was run: as §3
# [19] = system: Salmonella typhimurium; assay: Mutagenicity in Salmonella typhimurium TA98 at 0.625 mg/ml after 48 hrs by AMES MPF assay in absence of Sprague-Dawley rat liver microsomal S9 fraction relative to baseline; type: toxicity, organism-based; conditions: salmonella enterica subsp. enterica serovar typhimurium; how it was run: as §3
# [20] = system: Salmonella typhimurium; assay: Mutagenicity in Salmonella typhimurium TA98 at 1.25 mg/ml after 48 hrs by AMES MPF assay in absence of Sprague-Dawley rat liver microsomal S9 fraction relative to baseline; type: toxicity, organism-based; conditions: salmonella enterica subsp. enterica serovar typhimurium; how it was run: as §3
# [21] = system: Salmonella typhimurium; assay: Mutagenicity in Salmonella typhimurium TA98 at 2.5 mg/ml after 48 hrs by AMES MPF assay in absence of Sprague-Dawley rat liver microsomal S9 fraction relative to baseline; type: toxicity, organism-based; conditions: salmonella enterica subsp. enterica serovar typhimurium; how it was run: as §3
# [22] = system: Salmonella typhimurium; assay: Mutagenicity in Salmonella typhimurium TA98 at 5 mg/ml after 48 hrs by AMES MPF assay in absence of Sprague-Dawley rat liver microsomal S9 fraction relative to baseline; type: toxicity, organism-based; conditions: salmonella enterica subsp. enterica serovar typhimurium; how it was run: as §3
# [23] = system: Salmonella typhimurium; assay: Mutagenicity in Salmonella typhimurium TA100 at 0.156 mg/ml after 48 hrs by AMES MPF assay in presence of Sprague-Dawley rat liver microsomal S9 fraction relative to baseline; type: toxicity, organism-based; conditions: salmonella enterica subsp. enterica serovar typhimurium; how it was run: as §3
# [24] = system: Salmonella typhimurium; assay: Mutagenicity in Salmonella typhimurium TA100 at 0.3125 mg/ml after 48 hrs by AMES MPF assay in presence of Sprague-Dawley rat liver microsomal S9 fraction relative to baseline; type: toxicity, organism-based; conditions: salmonella enterica subsp. enterica serovar typhimurium; how it was run: as §3
# [25] = system: Salmonella typhimurium; assay: Mutagenicity in Salmonella typhimurium TA100 at 0.625 mg/ml after 48 hrs by AMES MPF assay in presence of Sprague-Dawley rat liver microsomal S9 fraction relative to baseline; type: toxicity, organism-based; conditions: salmonella enterica subsp. enterica serovar typhimurium; how it was run: as §3
# [26] = system: Salmonella typhimurium; assay: Mutagenicity in Salmonella typhimurium TA100 at 1.25 mg/ml after 48 hrs by AMES MPF assay in presence of Sprague-Dawley rat liver microsomal S9 fraction relative to baseline; type: toxicity, organism-based; conditions: salmonella enterica subsp. enterica serovar typhimurium; how it was run: as §3
# [27] = system: Salmonella typhimurium; assay: Mutagenicity in Salmonella typhimurium TA100 at 2.5 mg/ml after 48 hrs by AMES MPF assay in presence of Sprague-Dawley rat liver microsomal S9 fraction relative to baseline; type: toxicity, organism-based; conditions: salmonella enterica subsp. enterica serovar typhimurium; how it was run: as §3
# [28] = system: Salmonella typhimurium; assay: Mutagenicity in Salmonella typhimurium TA100 at 5 mg/ml after 48 hrs by AMES MPF assay in presence of Sprague-Dawley rat liver microsomal S9 fraction relative to baseline; type: toxicity, organism-based; conditions: salmonella enterica subsp. enterica serovar typhimurium; how it was run: as §3
# [29] = system: Salmonella typhimurium; assay: Mutagenicity in Salmonella typhimurium TA100 at 0.156 mg/ml after 48 hrs by AMES MPF assay in absence of Sprague-Dawley rat liver microsomal S9 fraction relative to baseline; type: toxicity, organism-based; conditions: salmonella enterica subsp. enterica serovar typhimurium; how it was run: as §3
# [30] = system: Salmonella typhimurium; assay: Mutagenicity in Salmonella typhimurium TA100 at 0.3125 mg/ml after 48 hrs by AMES MPF assay in absence of Sprague-Dawley rat liver microsomal S9 fraction relative to baseline; type: toxicity, organism-based; conditions: salmonella enterica subsp. enterica serovar typhimurium; how it was run: as §3
# [31] = system: Salmonella typhimurium; assay: Mutagenicity in Salmonella typhimurium TA100 at 0.625 mg/ml after 48 hrs by AMES MPF assay in absence of Sprague-Dawley rat liver microsomal S9 fraction relative to baseline; type: toxicity, organism-based; conditions: salmonella enterica subsp. enterica serovar typhimurium; how it was run: as §3
# [32] = system: Salmonella typhimurium; assay: Mutagenicity in Salmonella typhimurium TA100 at 1.25 mg/ml after 48 hrs by AMES MPF assay in absence of Sprague-Dawley rat liver microsomal S9 fraction relative to baseline; type: toxicity, organism-based; conditions: salmonella enterica subsp. enterica serovar typhimurium; how it was run: as §3
# [33] = system: Salmonella typhimurium; assay: Mutagenicity in Salmonella typhimurium TA100 at 2.5 mg/ml after 48 hrs by AMES MPF assay in absence of Sprague-Dawley rat liver microsomal S9 fraction relative to baseline; type: toxicity, organism-based; conditions: salmonella enterica subsp. enterica serovar typhimurium; how it was run: as §3
# [34] = system: Salmonella typhimurium; assay: Mutagenicity in Salmonella typhimurium TA100 at 5 mg/ml after 48 hrs by AMES MPF assay in absence of Sprague-Dawley rat liver microsomal S9 fraction relative to baseline; type: toxicity, organism-based; conditions: salmonella enterica subsp. enterica serovar typhimurium; how it was run: as §3
# [35] = system: A549; assay: Antiproliferative activity against human A549 cells after 24 hrs by XTT assay; type: functional, cell-based; conditions: A549, 24 h
# How it was run: (§4)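 A549 cells in RPMI and NIH/3T3 cells in DMEM, each with fetal calf serum, antibiotics and 7.5% NaHCO₃, at 37 °C, 5% CO₂. Seeded at 20,000 cells/well, 24 h, then compounds added in medium at 500–3.9 doses (final DMSO <0.1%) for 24 h. XTT read after 3 h at 480 nm (ref 680 nm). IC₅₀ by non-linear regression; triplicates; cisplatin control.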
# [36] = Cytotoxicity against mouse NIH/3T3 cells after 24 hrs by XTT assay; type: cell-based; conditions: NIH3T3, 24 h; how it was run: as §4
smiles,measurement,setting,value
Fc1ccc(C2CC(c3ccc(Cl)s3)=NN2c2nc(-c3ccc(Br)cc3)cs2)cc1 (stereo unspecified),MIC,[1],125 µg/mL
same,MIC,[2],250 µg/mL
same,MIC,[3],250 µg/mL
same,MIC,[4],250 µg/mL
same,MIC,[5],250 µg/mL
same,MIC,[6],250 µg/mL
same,MIC,[7],125 µg/mL
same,MIC,[8],250 µg/mL
same,MIC,[9],250 µg/mL
same,MIC,[10],250 µg/mL
same,fold change (FC),[11],0.68
same,fold change (FC),[12],0.81
same,fold change (FC),[13],0.95
same,fold change (FC),[14],0.81
same,fold change (FC),[15],0.68
same,fold change (FC),[16],0.81
same,fold change (FC),[17],0
same,fold change (FC),[18],0.32
same,fold change (FC),[19],0
same,fold change (FC),[20],0
same,fold change (FC),[21],0
same,fold change (FC),[22],0
same,fold change (FC),[23],2.77
same,fold change (FC),[24],3.92
same,fold change (FC),[25],3.92
same,fold change (FC),[26],5.08
same,fold change (FC),[27],3.92
same,fold change (FC),[28],2.54
same,fold change (FC),[29],1
same,fold change (FC),[30],1
same,fold change (FC),[31],0.33
same,fold change (FC),[32],0
same,fold change (FC),[33],0.33
same,fold change (FC),[34],2
same,IC50,[35],62.5 µg/mL
same,IC50,[36],> 500 µg/mL
